ChEMBL document CHEMBL1127749 (J Med Chem, 1994)

How the values were obtained:
[1] = target: Muscarinic acetylcholine receptor; experiment: In vitro binding affinity for muscarinic receptor by displacing [3H]oxotremorine-M binding on rat brain homogenate.; format: tissue-based
Method in brief: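 Duplicate full curves of five drug concentrations over 3 decades, triplicate points. IC50 taken from hand-drawn log curves; Ki via Cheng–Prusoff.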

[2] = target: T1, Muscarinic acetylcholine receptor M1 (Rattus norvegicus, UniProt P08482); experiment: In vitro binding affinity for muscarinic M1 receptor by displacing [3H]pirenzepine binding on rat brain homogenate.; format: tissue-based
T1 sequence (P08482 whole entry): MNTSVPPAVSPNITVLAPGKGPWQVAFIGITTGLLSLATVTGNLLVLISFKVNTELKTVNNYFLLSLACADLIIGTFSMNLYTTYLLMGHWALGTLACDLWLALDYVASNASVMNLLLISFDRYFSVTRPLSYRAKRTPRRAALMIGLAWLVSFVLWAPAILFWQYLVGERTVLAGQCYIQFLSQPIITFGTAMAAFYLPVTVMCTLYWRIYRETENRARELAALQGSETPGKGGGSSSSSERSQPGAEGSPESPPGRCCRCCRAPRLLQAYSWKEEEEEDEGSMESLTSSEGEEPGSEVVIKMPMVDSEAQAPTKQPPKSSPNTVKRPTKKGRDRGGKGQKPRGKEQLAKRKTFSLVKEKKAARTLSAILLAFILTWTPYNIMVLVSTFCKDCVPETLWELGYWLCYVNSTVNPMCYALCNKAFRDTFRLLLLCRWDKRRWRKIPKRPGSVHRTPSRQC
Method in brief: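 Two complete curves, five test concentrations spanning 3 decades, each in triplicate. IC50 read from hand-drawn log concentration–response curves, converted to Ki by Cheng–Prusoff.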

Rattus norvegicus [3] = species on record: Rattus norvegicus; experiment: Ratio of binding affinity at [3H]quinuclidinyl benzilate binding on rat brain stem homogenate to [3H]pirenzepine binding on rat brain homogenate
[4] = target: Muscarinic acetylcholine receptor; experiment: In vitro binding affinity for muscarinic receptor by displacing [3H]quinuclidinyl benzilate binding on rat brain stem homogenate.; format: tissue-based
Method in brief: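 Two full curves, five test concentrations over 3 decades in triplicate. Hand-drawn log curves gave IC50; Ki by Cheng–Prusoff.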

Rattus norvegicus [5] = species on record: Rattus norvegicus; experiment: Ratio of binding affinity at [3H]quinuclidinyl benzilate binding on rat brain homogenate to [3H]- Oxotremorine-M binding on rat brain homogenate; format: functional
Method in brief: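 Ago ratio computed as Ki from [³H]QNB binding to whole rat brain homogenate divided by Ki from [³H]oxotremorine-M binding to whole rat brain homogenate.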

[6] = target: Muscarinic acetylcholine receptor; experiment: In vitro binding affinity for muscarinic receptor by displacing [3H]quinuclidinyl benzilate binding on rat brain homogenate; format: tissue-based
Method in brief: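 Two concentration–response curves, five concentrations covering 3 decades, triplicates. IC50 estimated from hand-drawn log concentration–response curves and converted to Ki with Cheng–Prusoff equation.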

[7] = target: Muscarinic acetylcholine receptor M2 (Mus musculus) (UniProt Q9ERZ4); experiment: In vivo determination of peripheral M2 receptor mediated tremor, cholinergic side effect
[8] = target: Muscarinic acetylcholine receptor M2 (Mus musculus) (UniProt Q9ERZ4); experiment: In vivo determination of peripheral M2 receptor mediated salivation, cholinergic side effect
[9] = target: Muscarinic acetylcholine receptor M2 (Mus musculus) (UniProt Q9ERZ4); experiment: In vivo determination of peripheral M2 receptor mediated hypothermia, cholinergic side effect
[10] = target: Muscarinic acetylcholine receptor M2 (Cavia porcellus); experiment: M2 agonist activity estimated by depression of isolated guinea pig left atrium
[11] = target: Muscarinic acetylcholine receptor M3 (Cavia porcellus)
[12] = target: T1, Muscarinic acetylcholine receptor M1; experiment: M1 agonist activity estimated by rat superior cervical ganglion depolarization; format: functional, tissue-based

| Ki [1] [nM] | Ki [2] [nM] | Ratio (Rattus norvegicus [3]) | Ki [4] [nM] | Ratio (Rattus norvegicus [5]) | Ki [6] [nM] | SMILES | ED50 [7] [µmol/kg] | ED50 [8] [µmol/kg] | ED50 [9] [µmol/kg] | EC50 [10] [nM] | EC50 [11] [nM] | EC50 [12] [nM] |
| --- | --- | --- | --- | --- | --- | --- | --- | --- | --- | --- | --- | --- |
| 450 | 900 |  |  |  |  | CCCN1CCC=C(c2nnn(CC)n2)C1 |  |  |  |  |  |  |
| 990 | 770 |  |  |  |  | CCn1cc(C2=CCCN(C)C2)nn1 |  |  |  |  |  |  |
| 5400 | 24000 |  |  |  |  | CN1CCC=C(c2nnnn2C)C1 |  |  |  |  |  |  |
| 4.7 | 6.3 | 5.1 | 32 | 9.1 | 43 | C=CCn1ncc(C2=CCCN(C)C2)n1 |  |  |  |  |  |  |
| 71 | 27 | 2.8 | 75 | 0.5 | 38 | CCCCCCCCn1nnc(C2=CCCN(C)C2)n1 |  |  |  |  |  |  |
| 4.5 | 1350 |  |  |  |  | Cn1nnc(C2=CCCNC2)n1 |  |  |  |  |  |  |
| 0.34 | 500 | 0.2 | 90 | 1700 | 570 | Cn1ncc(C2=CCCNC2)n1 |  |  |  |  |  |  |
| 31 | 30 |  |  |  |  | C#CCn1ncc(C2=CC(C)CNC2)n1 (stereo unspecified) |  |  |  |  |  |  |
| 570 | 960 |  |  |  |  | CC1=C(c2nnn(C)n2)CNCC1 |  |  |  |  |  |  |
| 52 | 32 | 6.9 | 220 | 1.9 | 100 | CCCCCCn1nnc(C2=CCCN(C)C2)n1 |  |  |  |  |  |  |
| 2.8 | 57 | 3.2 | 180 | 36 | 100 | CCCn1nnc(C2=CCCN(C)C2)n1 |  |  |  |  |  |  |
| 85 | 84 | 3.2 | 270 | 6.2 | 530 | CC(C)n1nnc(C2=CCCN(C)C2)n1 |  |  |  |  |  |  |
| 16 | 26 | 4.2 | 110 | 8.1 | 130 | CCCCCn1nnc(C2=CCCN(C)C2)n1 |  |  |  |  |  |  |
| 13 | 21 | 2.2 | 46 | 11 | 140 | C=CCn1nnc(C2=CCCN(C)C2)n1 |  |  |  |  |  |  |
| 180 | 900 |  |  |  |  | CC1CC=C(c2nnn(C)n2)CN1 (stereo unspecified) |  |  |  |  |  |  |
| 6.1 | 77 | 2.7 | 210 | 44 | 270 | CCCn1ncc(C2=CCCNC2)n1 |  |  |  |  |  |  |
| 2.6 | 15 | 2.5 | 38 | 18 | 47 | CCCn1ncc(C2=CCCN(C)C2)n1 |  |  |  |  |  |  |
| 6.1 | 250 | 0.9 | 230 | 130 | 790 | CN1CCC=C(c2nnn(C)n2)C1 |  |  |  |  |  |  |
| 78 | 140 |  |  |  |  | CCN1CCC=C(c2nnn(CC)n2)C1 |  |  |  |  |  |  |
| 4.9 | 100 | 1.3 | 130 | 51 | 250 | CCCCn1ncc(C2=CCCNC2)n1 |  |  |  |  |  |  |
| 33 | 40 |  |  |  |  | C=Cn1ncc(C2=CCCN(C)C2)n1 |  |  |  |  |  |  |
| 300 | 270 |  |  |  |  | CCn1nnc(C2=CCCN(C(C)C)C2)n1 |  |  |  |  |  |  |
| 69 | 180 |  |  |  |  | CC1C=C(c2nnn(C)n2)CNC1 (stereo unspecified) |  |  |  |  |  |  |
| 340 | 1400 |  |  |  |  | CCCCN1CCC=C(c2nnn(CC)n2)C1 |  |  |  |  |  |  |
| 5 | 37 | 5.9 | 220 | 16 | 81 | CCCCn1nnc(C2=CCCN(C)C2)n1 |  |  |  |  |  |  |
| 318 | 1700 |  |  |  |  | CCn1nncc1C1=CCCN(C)C1 |  |  |  |  |  |  |
| 92 | 120 | 0.8 | 90 | 2.5 | 230 | C=Cn1nnc(C2=CCCN(C)C2)n1 |  |  |  |  |  |  |
| 4.5 | 44 | 2.3 | 100 | 51 | 230 | C#CCn1nnc(C2=CCCN(C)C2)n1 |  |  |  |  |  |  |
| 1.6 | 7.7 | 2.9 | 22 | 26 | 41 | C#CCn1ncc(C2=CCCN(C)C2)n1 |  |  |  |  |  |  |

| SMILES | Ki [1] [nM] | Ki [2] [nM] | Ratio (Rattus norvegicus [3]) | Ki [4] [nM] | Ratio (Rattus norvegicus [5]) | Ki [6] [nM] | ED50 [7] [µmol/kg] | ED50 [8] [µmol/kg] | ED50 [9] [µmol/kg] | EC50 [10] [nM] | EC50 [11] [nM] | EC50 [12] [nM] |
| --- | --- | --- | --- | --- | --- | --- | --- | --- | --- | --- | --- | --- |
| CN1CCCC(c2nnn(C)n2)C1 (racemic) | 1200 | 4800 |  |  |  |  |  |  |  |  |  |  |
| Cn1nnc(C2CCCNC2)n1 (racemic) | 33 | 2300 |  |  |  |  |  |  |  |  |  |  |
| CCn1ncc(C2CCCNC2)n1 (racemic) | 11 | 260 | 1.1 | 280 | 48 | 530 |  |  |  |  |  |  |
| C=CCn1ncc(C2CCCNC2)n1 (racemic) |  |  | 3 |  | 36 |  | > 350 | 320 | > 350 |  |  |  |
| C=CCn1ncc(C2CCCNC2)n1 (single isomer, unassigned; (+)) [listing 1 of 2 here] | 45 | 210 |  | 330 |  | 190 |  |  |  | 680 | 4300 | > 3400 |
| CCn1nnc(C2CCCNC2)n1 (racemic) | 230 | 1100 |  |  |  |  |  |  |  |  |  |  |
| CCn1ncc(C2=CCCN(C)C2)n1 | 1.7 | 24 | 2.5 | 61 | 65 | 110 |  |  |  | > 51000 | 940 | > 1200 |
| C=CCn1ncc(C2CCCNC2)n1 (stereo in doubt; (-)-15b) [listing 1 of 2 here] |  |  | 1.8 |  | 14 |  | > 130 | > 130 | > 130 |  |  |  |
| C#CCn1ncc(C2CCCNC2)n1 (stereo in doubt; (-)-15c) [listing 1 of 2 here] | 7.8 | 140 |  |  |  | 270 |  |  |  |  |  |  |
| C#CCn1nnc(C2CCCNC2)n1 (racemic) | 31 | 260 |  |  |  |  |  |  |  |  |  |  |
| C#CCn1ncc(C2CCCNC2)n1 (stereo in doubt; (-)-15c) [listing 2 of 2 here] |  |  | 0.2 |  | 35 |  | 41 | 20 | 11 |  |  |  |
| C=CCn1ncc(C2CCCNC2)n1 (stereo in doubt; (-)-15b) [listing 2 of 2 here] | 37 | 170 |  | 310 |  | 530 |  |  |  | 840 |  | > 2500 |
| C=CCn1ncc(C2CCCNC2)n1 (single isomer, unassigned; (+)) [listing 2 of 2 here] |  |  | 1.6 |  | 4.2 |  | > 260 | > 260 | > 260 |  |  |  |
| C#CCn1ncc(C2CCCNC2)n1 (racemic) [listing 1 of 2 here] |  |  | 1.5 |  | 130 |  | 54 | 8.1 | 10 |  |  |  |
| C#CCn1ncc(C2CCCNC2)n1 (racemic) [listing 2 of 2 here] | 2.5 | 84 |  | 130 |  | 320 |  |  |  |  |  |  |
| CCCCn1ncc(C2=CCCN(C)C2)n1 | 2.5 | 13 | 2.8 | 37 | 19 | 48 |  |  |  |  |  |  |
| C#CCn1ncc(C2CCCNC2)n1 (single isomer, unassigned; (+)) [listing 1 of 2 here] |  |  | 0.2 |  | 44 |  | 32 | 7 | 23 |  |  |  |
| CCn1nnc(C2=CCCN(C)C2)n1 [ALVAMELINE] | 9.2 | 36 |  | 340 |  | 430 | > 120 | > 120 | > 120 |  |  | ≥ 2000 |
| CN1CCC=C(c2cnn(C)n2)C1 | 0.78 | 35 | 4.5 | 160 | 360 | 280 |  |  |  |  | 130 | ≥ 430 |
| C#CCn1ncc(C2CCCNC2)n1 (single isomer, unassigned; (+)) [listing 2 of 2 here] | 5.2 | 170 |  | 30 |  | 230 |  |  |  |  |  |  |
